Measured values reported in ChEMBL document CHEMBL5058577, “EUbOPEN Chemogenomics Library 2 (Multiplex)” (2022).

Tested on: U2OS
Assay: Multiplex assay against U2OS
Format: toxicity, cell-based
Settings: human
Procedure, shortened: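 Imaging took place on a CQ1 microscope at 37°C and 5% CO2 once compound had been added to live cells stained at seeding with Hoechst33342, BioTracker Green Microtubule Cytoskeleton Dye, MitoTracker Red and Annexin V Alexa Fluor 680. CellPathfinder machine-learning gating classed cells as Hoechst high-intensity objects or normal cells, classed normal cells as having healthy, pyknosed or fragmented nuclei, and classed pyknosed cells as mitotic or apoptotic. Tubulin, mitochondrial-mass and membrane-permeability phenotypes are per cents of the healthy-nucleus cells.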

[1] = 12 h, 1 µM, compound concentration 1 uM, replicate 1
[2] = 12 h, 1 µM, compound concentration 1 uM, replicate 2
[3] = 12 h, 10 µM, compound concentration 10 uM, replicate 1
[4] = 12 h, 10 µM, compound concentration 10 uM, replicate 2
[5] = 24 h, 1 µM, compound concentration 1 uM, replicate 1
[6] = 24 h, 1 µM, compound concentration 1 uM, replicate 2
[7] = 24 h, 10 µM, compound concentration 10 uM, replicate 1
[8] = 24 h, 10 µM, compound concentration 10 uM, replicate 2
[9] = 48 h, 1 µM, compound concentration 1 uM, replicate 1
[10] = 48 h, 1 µM, compound concentration 1 uM, replicate 2
[11] = 48 h, 10 µM, compound concentration 10 uM, replicate 1
[12] = 48 h, 10 µM, compound concentration 10 uM, replicate 2

Cc1onc(-c2ccccc2Cl)c1C(=O)N(C)c1ccc(Cl)cc1
Population Apoptotic (%) [1]: 82% | Population Fragmented Nuclei (%) [1]: 26% | Population Healthy Nuclei (%) [1]: 67% | Population Hoechst High Intensity Objects (%) [1]: 0% | Population Membrane Permeable-Phenotype (%) [1]: 3% | Population Mitochondria Different-Phenotype (%) [1]: 2% | Population Mitotic Cells (%) [1]: 17% | Population Normal (%) [1]: 99% | Population Pyknosed Nuclei (%) [1]: 6% | Population Tubulin-Different-Phenotype (%) [1]: 1% | Total Cell Count [1]: 277 | Population Apoptotic (%) [2]: 78% | Population Fragmented Nuclei (%) [2]: 10% | Population Healthy Nuclei (%) [2]: 79% | Population Hoechst High Intensity Objects (%) [2]: 1% | Population Membrane Permeable-Phenotype (%) [2]: 4% | Population Mitochondria Different-Phenotype (%) [2]: 1% | Population Mitotic Cells (%) [2]: 21% | Population Normal (%) [2]: 98% | Population Pyknosed Nuclei (%) [2]: 10% | Population Tubulin-Different-Phenotype (%) [2]: 3% | Total Cell Count [2]: 136 | Population Apoptotic (%) [3]: 79% | Population Fragmented Nuclei (%) [3]: 28% | Population Healthy Nuclei (%) [3]: 58% | Population Hoechst High Intensity Objects (%) [3]: 4% | Population Membrane Permeable-Phenotype (%) [3]: 12% | Population Mitochondria Different-Phenotype (%) [3]: 5% | Population Mitotic Cells (%) [3]: 20% | Population Normal (%) [3]: 95% | Population Pyknosed Nuclei (%) [3]: 12% | Population Tubulin-Different-Phenotype (%) [3]: 5% | Total Cell Count [3]: 244 | Population Apoptotic (%) [4]: 77% | Population Fragmented Nuclei (%) [4]: 24% | Population Healthy Nuclei (%) [4]: 56% | Population Hoechst High Intensity Objects (%) [4]: 0% | Population Membrane Permeable-Phenotype (%) [4]: 7% | Population Mitochondria Different-Phenotype (%) [4]: 6% | Population Mitotic Cells (%) [4]: 22% | Population Normal (%) [4]: 99% | Population Pyknosed Nuclei (%) [4]: 19% | Population Tubulin-Different-Phenotype (%) [4]: 4% | Total Cell Count [4]: 113 | Population Apoptotic (%) [5]: 100% | Population Fragmented Nuclei (%) [5]: 23% | Population Healthy Nuclei (%) [5]: 70% | Population Hoechst High Intensity Objects (%) [5]: 0% | Population Membrane Permeable-Phenotype (%) [5]: 2% | Population Mitochondria Different-Phenotype (%) [5]: 2% | Population Mitotic Cells (%) [5]: 0% | Population Normal (%) [5]: 99% | Population Pyknosed Nuclei (%) [5]: 5% | Population Tubulin-Different-Phenotype (%) [5]: 0% | Total Cell Count [5]: 328 | Population Apoptotic (%) [6]: 83% | Population Fragmented Nuclei (%) [6]: 11% | Population Healthy Nuclei (%) [6]: 81% | Population Hoechst High Intensity Objects (%) [6]: 1% | Population Membrane Permeable-Phenotype (%) [6]: 4% | Population Mitochondria Different-Phenotype (%) [6]: 5% | Population Mitotic Cells (%) [6]: 16% | Population Normal (%) [6]: 98% | Population Pyknosed Nuclei (%) [6]: 7% | Population Tubulin-Different-Phenotype (%) [6]: 2% | Total Cell Count [6]: 168 | Population Apoptotic (%) [7]: 72% | Population Fragmented Nuclei (%) [7]: 26% | Population Healthy Nuclei (%) [7]: 62% | Population Hoechst High Intensity Objects (%) [7]: 3% | Population Membrane Permeable-Phenotype (%) [7]: 11% | Population Mitochondria Different-Phenotype (%) [7]: 6% | Population Mitotic Cells (%) [7]: 27% | Population Normal (%) [7]: 96% | Population Pyknosed Nuclei (%) [7]: 11% | Population Tubulin-Different-Phenotype (%) [7]: 4% | Total Cell Count [7]: 299 | Population Apoptotic (%) [8]: 64% | Population Fragmented Nuclei (%) [8]: 20% | Population Healthy Nuclei (%) [8]: 66% | Population Membrane Permeable-Phenotype (%) [8]: 8% | Population Mitochondria Different-Phenotype (%) [8]: 7% | Population Mitotic Cells (%) [8]: 35% | Population Pyknosed Nuclei (%) [8]: 13% | Population Tubulin-Different-Phenotype (%) [8]: 7% | Total Cell Count [8]: 129 | Population Apoptotic (%) [9]: 87% | Population Fragmented Nuclei (%) [9]: 16% | Population Healthy Nuclei (%) [9]: 75% | Population Hoechst High Intensity Objects (%) [9]: 2% | Population Membrane Permeable-Phenotype (%) [9]: 4% | Population Mitochondria Different-Phenotype (%) [9]: 3% | Population Mitotic Cells (%) [9]: 12% | Population Normal (%) [9]: 97% | Population Pyknosed Nuclei (%) [9]: 7% | Population Tubulin-Different-Phenotype (%) [9]: 2% | Total Cell Count [9]: 450 | Population Apoptotic (%) [10]: 89% | Population Fragmented Nuclei (%) [10]: 12% | Population Hoechst High Intensity Objects (%) [10]: 1% | Population Membrane Permeable-Phenotype (%) [10]: 1% | Population Mitochondria Different-Phenotype (%) [10]: 2% | Population Mitotic Cells (%) [10]: 10% | Population Normal (%) [10]: 98% | Population Pyknosed Nuclei (%) [10]: 11% | Population Tubulin-Different-Phenotype (%) [10]: 1% | Total Cell Count [10]: 252 | Population Apoptotic (%) [11]: 69% | Population Fragmented Nuclei (%) [11]: 22% | Population Healthy Nuclei (%) [11]: 67% | Population Hoechst High Intensity Objects (%) [11]: 3% | Population Membrane Permeable-Phenotype (%) [11]: 10% | Population Mitochondria Different-Phenotype (%) [11]: 5% | Population Mitotic Cells (%) [11]: 30% | Population Normal (%) [11]: 96% | Population Pyknosed Nuclei (%) [11]: 9% | Population Tubulin-Different-Phenotype (%) [11]: 4% | Total Cell Count [11]: 413 | Population Apoptotic (%) [12]: 90% | Population Fragmented Nuclei (%) [12]: 23% | Population Healthy Nuclei (%) [12]: 65% | Population Hoechst High Intensity Objects (%) [12]: 2% | Population Membrane Permeable-Phenotype (%) [12]: 9% | Population Mitotic Cells (%) [12]: 10% | Population Normal (%) [12]: 97% | Population Pyknosed Nuclei (%) [12]: 11% | Population Tubulin-Different-Phenotype (%) [12]: 3% | Total Cell Count [12]: 182
